Source: ChEMBL document CHEMBL1127367, “Antiproliferative properties of polyamine analogues: a structure-activity study” (J Med Chem, 1994)

How the values were obtained:
L1210 [1] = test: Compound was evaluated for its impact on spermidine levels after 48 hr at concentration 100 uM; assay type: functional, Mus musculus
L1210 [2] = test: Compound was evaluated for its impact on spermidine levels after 48 hr at concentration 20 uM; assay type: functional, Mus musculus
Outline: (§1)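 L1210 suspension cultures were grown in RPMI-1640 with 10% NuSerum, 2% HEPES-MOPS and 1 mM aminoguanidine (37 °C, 5% CO2). Log-phase cells were treated for 48 h, then washed twice in cold RPMI-1640 and pelleted. Pellets were extracted with 0.6 N perchloric acid, and supernatants were held at −20 °C until HPLC. Polyamine levels are given as % of untreated controls.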

L1210 [3] = test: Compound was evaluated for its impact on spermine […] levels after 48 hr at concentration 100 uM; assay type: functional, Mus musculus; outline: as §1
L1210 [4] = test: Compound was evaluated for its impact on spermine […] levels after 48 hr at concentration 20 uM; assay type: functional, Mus musculus; outline: as §1
L1210 [5] = test: Inhibition of radiolabeled spermidine uptake into L1210 cells in vitro.; assay type: functional, cell-based, Mus musculus
L1210 [6] = test: Compound was evaluated for its impact on putrescine (Put) levels after 48 hr at concentration 100 uM; assay type: functional, Mus musculus
L1210 [7] = test: Compound was evaluated for its impact on putrescine (Put) levels after 48 hr at concentration 20 uM; assay type: functional, Mus musculus; outline: as §1
L1210 [8] = test: In vitro inhibition of L1210 growth after 48 hours.; assay type: functional, cell-based; conditions: Mus musculus, L1210, 48 h
Outline: (§2)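 Log-phase L1210 cultures (0.5–1.0 × 10^5 cells/mL) treated with analogue diluted in sterile water and filter-sterilized. After 48 h, cells were reseeded and grown a further 48 h for the 96 h point. Cells counted by Coulter counter. % growth = (treated − inoculum)/(untreated − inoculum) × 100.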

L1210 [9] = test: In vitro inhibition of L1210 growth after 96 hours.; assay type: functional, cell-based; conditions: Mus musculus, L1210, 96 h; outline: as §2
[10] = biological target: T1, Ornithine decarboxylase (Mus musculus) (UniProt P00860); test: Inhibition of ornithine decarboxylase (ODC) activity; assay type: functional; parameters: concentration or dose not given beside the values
T1 sequence (whole entry): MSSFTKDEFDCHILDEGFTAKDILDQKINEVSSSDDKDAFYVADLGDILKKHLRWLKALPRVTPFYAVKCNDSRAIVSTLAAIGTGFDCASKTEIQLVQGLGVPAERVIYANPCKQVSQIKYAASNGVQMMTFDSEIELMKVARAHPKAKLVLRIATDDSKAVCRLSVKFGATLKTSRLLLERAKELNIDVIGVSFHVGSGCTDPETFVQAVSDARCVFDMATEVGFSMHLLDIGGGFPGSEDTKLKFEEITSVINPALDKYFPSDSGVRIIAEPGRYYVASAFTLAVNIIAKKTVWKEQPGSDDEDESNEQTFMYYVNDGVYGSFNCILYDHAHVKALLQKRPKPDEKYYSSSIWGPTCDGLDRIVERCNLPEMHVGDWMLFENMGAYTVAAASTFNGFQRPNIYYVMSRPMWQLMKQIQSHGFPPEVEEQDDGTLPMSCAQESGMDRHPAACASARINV

[11] = biological target: T2, S-adenosylmethionine decarboxylase proenzyme 1 (Mus musculus) (UniProt P0DMN7); test: Inhibition of S-Adenosyl-methionine decarboxylase (AdoMetDC) activity; assay type: functional; parameters: concentration or dose not given beside the values
T2 sequence (whole entry): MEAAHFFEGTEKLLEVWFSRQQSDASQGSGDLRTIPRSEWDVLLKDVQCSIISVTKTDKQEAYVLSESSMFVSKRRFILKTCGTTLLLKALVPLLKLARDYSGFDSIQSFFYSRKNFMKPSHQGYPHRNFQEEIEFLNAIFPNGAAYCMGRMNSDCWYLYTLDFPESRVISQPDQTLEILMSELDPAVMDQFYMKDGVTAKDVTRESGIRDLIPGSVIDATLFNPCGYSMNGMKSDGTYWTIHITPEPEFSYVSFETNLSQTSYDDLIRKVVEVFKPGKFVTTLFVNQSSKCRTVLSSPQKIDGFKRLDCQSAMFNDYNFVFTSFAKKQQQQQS

[12] = biological target: Spermidine/spermine N(1)-acetyltransferase (SAT) (Mus musculus) (UniProt Q6P8J2+P48026); test: […] spermidine/spermine N1-Acetyltransferase (SSAT) activity; assay type: functional; parameters: concentration or dose not given beside the values
L1210 [13] = test: Compound level in L1210 cells after 48 hours of incubation at initial concentration of 500 uM is expressed as nmol/10e6 cells; assay type: functional, Mus musculus; parameters: unit: nmol/10^6 cells
L1210 [14] = test: Compound was evaluated for its impact on spermidine levels after 48 hr at concentration 10 uM; assay type: functional, Mus musculus; outline: as §1
L1210 [15] = test: Compound was evaluated for its impact on spermine […] levels after 48 hr at concentration 10 uM; assay type: functional, Mus musculus; outline: as §1
L1210 [16] = test: Compound was evaluated for its impact on spermine levels after 48 hr at concentration 100 uM; assay type: functional, Mus musculus
L1210 [17] = test: Compound level in L1210 cells after 48 hours of incubation at initial concentration of 100 uM is expressed as nmol/10e6 cells; assay type: functional, Mus musculus; parameters: unit: nmol/10^6 cells
L1210 [18] = test: Compound was evaluated for its impact on putrescine (Put) levels after 48 hr at concentration 10 uM; assay type: functional, Mus musculus; outline: as §1
[19] = biological target: T1, Ornithine decarboxylase (Mus musculus); test: Effect of compound on ornithine decarboxylase (ODC) activity expressed as percent of untreated control for ODC (1 uM at 4 h(or 48h))
Outline: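 L1210 cells exposed to 1 μM analogue for 4 h, or for 48 h in some cases. ODC activity measured as 14CO2 released from [14C]carboxyl-labeled L-ornithine and expressed as % of untreated control.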

L1210 [20] = test: Compound was evaluated for its impact on spermidine levels after 48 hr at concentration 0.3 uM; assay type: functional, Mus musculus; outline: as §1
L1210 [21] = test: Compound was evaluated for its impact on spermidine levels after 48 hr at concentration 1.5 uM; assay type: functional, Mus musculus; outline: as §1
L1210 [22] = test: Compound was evaluated for its impact on spermine levels after 48 hr at concentration 0.3 uM; assay type: functional, Mus musculus; outline: as §1
L1210 [23] = test: Compound was evaluated for its impact on spermine levels after 48 hr at concentration 1.5 uM; assay type: functional, Mus musculus
Outline: (§3)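 Murine L1210 leukemia cells in log-phase suspension (RPMI-1640, 10% NuSerum, 2% HEPES-MOPS, 1 mM aminoguanidine, 37 °C, 5% CO2) exposed to analogue for 48 h. Cells washed twice in cold RPMI-1640, extracted with 0.6 N perchloric acid, and polyamines quantified by HPLC. Spermine is reported as % of untreated control.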

L1210 [24] = test: Compound was evaluated for its impact on putrescine (Put) levels after 48 hr at concentration 0.3 uM; assay type: functional, Mus musculus; outline: as §1
L1210 [25] = test: Compound level in L1210 cells after 48 hours of incubation at initial concentration of 0.3 uM is expressed as nmol/10e6 cells; assay type: functional, Mus musculus
Outline: (§4)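 Murine L1210 leukemia cells were kept in logarithmic growth as a suspension in RPMI-1640 with 10% NuSerum, 2% HEPES-MOPS buffer and 1 mM aminoguanidine, at 37 °C under 5% CO2. Log-phase cells were exposed to the analogue for 48 h. Intracellular analogue content is reported per 10^6 cells.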

L1210 [26] = test: Compound level in L1210 cells after 48 hours of incubation at initial concentration of 1.5 uM is expressed as nmol/10e6 cells; assay type: functional, Mus musculus; outline: as §4
L1210 [27] = test: Compound was evaluated for its impact on putrescine (Put) levels after 48 hr at concentration 1.5 uM; assay type: functional, Mus musculus; outline: as §1
L1210 [28] = test: Compound level in L1210 cells after 48 hours of incubation at initial concentration of 70 uM is expressed as nmol/10e6 cells; assay type: functional, Mus musculus; outline: as §4
L1210 [29] = test: Compound was evaluated for its impact on spermine levels after 48 hr at concentration 70 uM; assay type: functional, Mus musculus; outline: as §3
L1210 [30] = test: Compound was evaluated for its impact on spermidine levels after 48 hr at concentration 14 uM; assay type: functional, Mus musculus; outline: as §1
L1210 [31] = test: Compound was evaluated for its impact on spermidine levels after 48 hr at concentration 70 uM; assay type: functional, Mus musculus; outline: as §1
L1210 [32] = test: Compound was evaluated for its impact on putrescine (Put) levels after 48 hr at concentration 70 uM; assay type: functional, Mus musculus; outline: as §1
L1210 [33] = test: Compound level in L1210 cells after 48 hours of incubation at initial concentration of 14 uM is expressed as nmol/10e6 cells; assay type: functional, Mus musculus; outline: as §4
L1210 [34] = test: Compound was evaluated for its impact on putrescine (Put) levels after 48 hr at concentration 14 uM; assay type: functional, Mus musculus; outline: as §1
L1210 [35] = test: Compound was evaluated for its impact on spermine levels after 48 hr at concentration 14 uM; assay type: functional, Mus musculus; outline: as §3
L1210 [36] = test: Compound was evaluated for its impact on spermine levels after 48 hr at concentration 10 uM; assay type: functional, Mus musculus; outline: as §3
L1210 [37] = test: Compound level in L1210 cells after 48 hours of incubation at initial concentration of 10 uM is expressed as nmol/10e6 cells; assay type: functional, Mus musculus; outline: as §4
L1210 [38] = test: Compound was evaluated for its impact on spermidine levels after 48 hr at concentration 0.4 uM; assay type: functional, Mus musculus; outline: as §1
L1210 [39] = test: Compound was evaluated for its impact on spermidine levels after 48 hr at concentration 2 uM; assay type: functional, Mus musculus; outline: as §1
L1210 [40] = test: Compound was evaluated for its impact on spermine levels after 48 hr at concentration 0.4 uM; assay type: functional, Mus musculus; outline: as §3
L1210 [41] = test: Compound was evaluated for its impact on spermine levels after 48 hr at concentration 2 uM; assay type: functional, Mus musculus; outline: as §3
L1210 [42] = test: Compound was evaluated for its impact on putrescine (Put) levels after 48 hr at concentration 0.4 uM; assay type: functional, Mus musculus; outline: as §1
L1210 [43] = test: Compound was evaluated for its impact on putrescine (Put) levels after 48 hr at concentration 2 uM; assay type: functional, Mus musculus; outline: as §1

Chain of Spermidine/spermine N(1)-acetyltransferase (SAT) (Mus musculus) (P48026 whole entry, looked up): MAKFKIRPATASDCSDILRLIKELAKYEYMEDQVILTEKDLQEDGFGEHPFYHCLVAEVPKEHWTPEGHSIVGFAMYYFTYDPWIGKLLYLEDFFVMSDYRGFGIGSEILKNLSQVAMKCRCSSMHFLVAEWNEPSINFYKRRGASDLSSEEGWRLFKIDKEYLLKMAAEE
Chain of Spermidine/spermine N(1)-acetyltransferase (SAT) (Mus musculus) (Q6P8J2 whole entry, looked up): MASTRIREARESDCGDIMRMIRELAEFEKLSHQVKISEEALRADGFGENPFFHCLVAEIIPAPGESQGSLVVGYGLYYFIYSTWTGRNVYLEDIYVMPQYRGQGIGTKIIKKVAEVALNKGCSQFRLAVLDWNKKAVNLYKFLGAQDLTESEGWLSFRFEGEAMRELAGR

SMILES	IC50 (L1210 [8])	IC50 (L1210 [9])	Activity [10]	Activity [11]	Activity [12]	Polyamine (L1210 [1])	Ki (L1210 [5])	Polyamine (L1210 [6])	Polyamine (L1210 [14])	Polyamine (L1210 [18])	Polyamine (L1210 [36])	also measured
CC(C)NCCCCNCCCCNCCCCNC(C)C	20000 nM	60 nM	90%	78%	130%	7%	8100 nM	0%	–	–	–	Polyamine (L1210 [2]): 17%; Polyamine (L1210 [3]): 67%; Polyamine (L1210 [4]): 83%; Polyamine (L1210 [7]): 0%
CCNCCCNCCCNCCCNCC [BIS(ETHYL)NORSPERMINE]	> 100000 nM	2000 nM	–	42%	1500%	6%	17000 nM	0%	14%	30%	–	Activity (L1210 [13]): 1.59; Polyamine (L1210 [15]): 31%; Polyamine (L1210 [16]): 30%; Activity (L1210 [17]): 2.44; Activity [19]: 10%

These reach a lower IC50 (L1210 [8]). Values come first.

IC50 (L1210 [8])	IC50 (L1210 [9])	Activity [10]	Activity [11]	Activity [12]	SMILES	Polyamine (L1210 [1])	Ki (L1210 [5])	Polyamine (L1210 [6])	Polyamine (L1210 [14])	Polyamine (L1210 [18])	Polyamine (L1210 [36])	also measured
14000 nM	170 nM	3%	41%	110%	CCNCCCCNCCCCNCCCCN	–	1100 nM	–	–	–	–	Activity (L1210 [28]): 3.22; Polyamine (L1210 [29]): 26%; Polyamine (L1210 [30]): 0%; Polyamine (L1210 [31]): 0%; Polyamine (L1210 [32]): 0%; Activity (L1210 [33]): 2.99; Polyamine (L1210 [34]): 0%; Polyamine (L1210 [35]): 26%
400 nM	30 nM	79%	81%	–	CCNCCCCNCCCCNCCCCNC(C)(C)C	–	3000 nM	–	10%	0%	77%	Polyamine (L1210 [38]): 96%; Polyamine (L1210 [39]): 68%; Polyamine (L1210 [40]): 75%; Polyamine (L1210 [41]): 63%; Polyamine (L1210 [42]): 133%; Polyamine (L1210 [43]): 78%
300 nM	80 nM	5%	37%	370%	CCNCCCCNCCCCNCCCNCC	–	8000 nM	–	–	–	–	Polyamine (L1210 [20]): 47%; Polyamine (L1210 [21]): 0%; Polyamine (L1210 [22]): 65%; Polyamine (L1210 [23]): 18%; Polyamine (L1210 [24]): 40%; Activity (L1210 [25]): 0.27; Activity (L1210 [26]): 0.64; Polyamine (L1210 [27]): 0%
200 nM	70 nM	7%	41%	140%	CCNCCCCNCCCCNCCCCNCC [DIETHYLHOMOSPERMINE]	–	1400 nM	–	0%	0%	61%	Activity (L1210 [37]): 2.94
